From ChEMBL document CHEMBL1926509, “Discovery of pyrazolo[1,5-a]pyridines as p110α-selective PI3 kinase inhibitors” (Bioorg Med Chem, 2012)
Active and inactive are the calls of the source. No cut-off for these calls is given here.

How the values were obtained:
[1] = Inhibition of DNA-PK
[2] = biological target: Insulin receptor (Homo sapiens) (UniProt P06213); assay: Inhibition of IR assessed as residual activity at 1 uM
[3] = biological target: T1, Phosphatidylinositol 4,5-bisphosphate 3-kinase catalytic subunit alpha isoform (Homo sapiens, UniProt P42336); conditions: 100 nM
[4] = Selectivity ratio of IC50 for PI3K p110delta to IC50 for PI3K p110alpha
[5] = biological target: Phosphatidylinositol 4,5-bisphosphate 3-kinase catalytic subunit beta isoform (Homo sapiens, UniProt P42338); assay: Inhibition of recombinant PI3K p110beta using L-alpha-phosphatidylinositol as substrate and [gamma33P]ATP after 60 mins by thin layer chromatographic technique
Procedure, shortened: (§1)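 In-house recombinant class Ia PI3K isoform (0.1 µg) with L-α-phosphatidylinositol substrate in lipid kinase buffer (Tris–HCl pH 7.4, NaCl, EDTA), 1% DMSO final. Started with ATP mix (5 mM MgCl₂, 100 µM ATP plus [γ-³³P]ATP), 1 h at room temperature, stopped with 1 M HCl. Lipids extracted in two steps, separated by TLC, read by phosphorimager. Nine inhibitor concentrations; IC50 averaged over two experiments.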

[6] = Selectivity ratio of IC50 for PI3K p110beta to IC50 for PI3K p110alpha
[7] = Cytotoxicity against human NZB5 cells expressing wild type p110alpha assessed as inhibition of [3H]thymidine incorporation after 5 days; assay type: functional, cell-based
Procedure, shortened: (§2)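 Early-passage lab-derived lines in α-MEM with insulin, transferrin, selenite and 5% FBS. Seeded at 1000 cells/well; drug added in 10-fold steps up to 20 µM. Incubated five days under 5% O₂/5% CO₂/90% N₂, with ³H-thymidine (0.04 µCi/well) over the last 6 h. Duplicates per dose; least-squares exponential fit; IC50 is the concentration giving 50% less incorporation.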

[8] = Cytotoxicity against human NZOV9 cells expressing p110alpha Y1021C mutant assessed as inhibition of [3H]thymidine incorporation after 5 days; assay type: functional, cell-based; procedure, shortened: as §2
[9] = biological target: Mitogen-activated protein kinase 14 (Homo sapiens) (UniProt Q16539); assay: Inhibition of p38alpha assessed as residual activity at 10 uM
HCT-116 = assay: Antitumor activity against human HCT116 cells xenografted in Rag1 knockout mouse assessed as tumor growth inhibition at 20 mg/kg, ip qd for 14 days relative to untreated control; assay type: functional; conditions: HCT-116, ip, 336 h, route intraperitoneal, read-out: GI
Procedure, shortened: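 Female specific-pathogen-free Rag1−/− mice, age-matched, inoculated subcutaneously with 5×10⁶ HCT-116 cells in PBS. Dosed ip at 20 mg/kg q.d. for 14 days in 7.5% DMSO/42.5% PEG-400/20% hydroxypropyl-β-cyclodextrin/30% water; controls received vehicle only; n = 7 per group. Tumour volume measured three times weekly; 1-way ANOVA with Holm-Sidak comparison at study end.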

Mus musculus = assay: Toxicity in human HCT116 cells xenografted Rag1 knockout mouse assessed as body weight loss at 20 mg/kg, ip qd measured up to day 10; assay type: organism-based, HCT-116; design: dose 20 mg/kg, route intraperitoneal; conditions: in vivo
Procedure, shortened: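 Female specific-pathogen-free Rag1−/− mice carrying subcutaneous HCT-116 tumours, given 20 mg/kg ip daily for 14 days in a DMSO/PEG-400/hydroxypropyl-β-cyclodextrin/water vehicle; controls received vehicle; n = 7 per group. Bodyweight recorded daily; mice culled if loss exceeded 20% of starting weight.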

[10] = biological target: Dual specificity mitogen-activated protein kinase kinase 1 (Homo sapiens) (UniProt Q02750); assay: Inhibition of MKK1 assessed as residual activity at 1 uM
[11] = biological target: Insulin receptor (Homo sapiens) (UniProt P06213); assay: Inhibition of IR assessed as residual activity at 10 uM
[12] = biological target: Phosphatidylinositol 4,5-bisphosphate 3-kinase catalytic subunit alpha isoform (Homo sapiens, UniProt P42336, H1047R); assay: Inhibition of PI3K […] H1047R mutant-mediated PKB phosphorylation at Thr308 in human HCT116 cells after 15 mins by immunoblot analysis; assay type: cell-based, HCT-116
Procedure, shortened: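 HCT-116 cells in MEM alpha with 10% FBS and penicillin/streptomycin were seeded, grown 1 day, then serum-starved overnight. They were exposed to a range of inhibitor concentrations in DMSO (0.1% final) for 15 min, then stimulated with 500 nM insulin for 5 min. Phospho-PKB (Ser473 or Thr308) was detected by immunoblotting.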

[13] = biological target: High affinity nerve growth factor receptor (Homo sapiens) (UniProt P04629); assay: Inhibition of TrkA assessed as residual activity at 1 uM
[14] = biological target: T1, Phosphatidylinositol 4,5-bisphosphate 3-kinase catalytic subunit alpha isoform; assay: Inhibition of recombinant PI3K p110alpha using L-alpha-phosphatidylinositol as substrate and [gamma33P]ATP after 60 mins by thin layer chromatographic technique; procedure, shortened: as §1
[15] = biological target: Mitogen-activated protein kinase 14 (Homo sapiens) (UniProt Q16539); assay: Inhibition of p38alpha assessed as residual activity at 1 uM
[16] = biological target: High affinity nerve growth factor receptor (Homo sapiens) (UniProt P04629); assay: Inhibition of TrkA assessed as residual activity at 10 uM

T1 sequence (P42336 whole entry, canonical isoform): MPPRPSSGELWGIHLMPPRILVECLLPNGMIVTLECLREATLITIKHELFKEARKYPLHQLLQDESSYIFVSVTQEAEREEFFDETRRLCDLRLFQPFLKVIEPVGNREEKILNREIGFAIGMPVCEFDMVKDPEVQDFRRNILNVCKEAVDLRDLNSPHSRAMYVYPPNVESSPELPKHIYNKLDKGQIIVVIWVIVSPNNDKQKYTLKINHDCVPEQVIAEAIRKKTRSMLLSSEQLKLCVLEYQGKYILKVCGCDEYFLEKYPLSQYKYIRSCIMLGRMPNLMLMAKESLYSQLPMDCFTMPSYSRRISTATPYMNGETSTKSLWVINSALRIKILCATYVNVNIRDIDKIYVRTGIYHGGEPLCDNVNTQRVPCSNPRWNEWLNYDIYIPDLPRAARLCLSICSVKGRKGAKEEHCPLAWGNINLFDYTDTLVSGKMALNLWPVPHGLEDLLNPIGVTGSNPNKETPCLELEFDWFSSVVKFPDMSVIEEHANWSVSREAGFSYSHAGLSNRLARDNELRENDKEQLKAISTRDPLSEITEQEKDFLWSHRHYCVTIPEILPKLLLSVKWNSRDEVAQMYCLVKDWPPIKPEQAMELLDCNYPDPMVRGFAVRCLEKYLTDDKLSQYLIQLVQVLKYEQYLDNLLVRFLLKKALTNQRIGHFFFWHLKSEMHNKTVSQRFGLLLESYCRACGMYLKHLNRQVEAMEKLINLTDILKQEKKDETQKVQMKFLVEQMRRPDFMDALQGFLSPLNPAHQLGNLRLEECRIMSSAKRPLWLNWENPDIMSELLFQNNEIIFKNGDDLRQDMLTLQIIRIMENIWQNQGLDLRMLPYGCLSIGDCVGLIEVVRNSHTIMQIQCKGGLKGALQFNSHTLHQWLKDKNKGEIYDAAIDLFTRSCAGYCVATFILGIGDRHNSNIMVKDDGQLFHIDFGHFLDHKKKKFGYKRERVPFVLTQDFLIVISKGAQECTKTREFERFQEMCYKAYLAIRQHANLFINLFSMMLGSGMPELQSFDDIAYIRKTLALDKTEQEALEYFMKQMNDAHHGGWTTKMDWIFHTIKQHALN
Sequence of Insulin receptor (Homo sapiens) (P06213 28-758 limits assumed): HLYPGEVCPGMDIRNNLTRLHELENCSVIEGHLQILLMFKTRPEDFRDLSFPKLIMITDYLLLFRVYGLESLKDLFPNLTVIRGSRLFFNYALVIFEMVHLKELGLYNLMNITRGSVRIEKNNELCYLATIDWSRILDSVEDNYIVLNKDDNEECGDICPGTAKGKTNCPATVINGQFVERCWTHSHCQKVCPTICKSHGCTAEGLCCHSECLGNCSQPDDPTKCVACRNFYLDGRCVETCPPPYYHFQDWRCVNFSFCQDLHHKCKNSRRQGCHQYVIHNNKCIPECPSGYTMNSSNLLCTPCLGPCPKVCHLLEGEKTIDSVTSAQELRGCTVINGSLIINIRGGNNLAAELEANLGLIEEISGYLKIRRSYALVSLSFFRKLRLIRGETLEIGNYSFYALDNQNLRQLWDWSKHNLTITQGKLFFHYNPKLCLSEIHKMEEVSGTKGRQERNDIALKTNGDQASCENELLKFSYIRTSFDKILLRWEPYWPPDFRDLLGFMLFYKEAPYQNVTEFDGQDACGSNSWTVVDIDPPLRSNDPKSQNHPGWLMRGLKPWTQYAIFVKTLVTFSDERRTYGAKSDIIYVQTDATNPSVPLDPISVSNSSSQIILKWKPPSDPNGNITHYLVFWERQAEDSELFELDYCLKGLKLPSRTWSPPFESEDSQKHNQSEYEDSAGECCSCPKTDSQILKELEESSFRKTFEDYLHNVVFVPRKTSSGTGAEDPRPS
Sequence of Insulin receptor (Homo sapiens) (P06213 763-1382 limits assumed): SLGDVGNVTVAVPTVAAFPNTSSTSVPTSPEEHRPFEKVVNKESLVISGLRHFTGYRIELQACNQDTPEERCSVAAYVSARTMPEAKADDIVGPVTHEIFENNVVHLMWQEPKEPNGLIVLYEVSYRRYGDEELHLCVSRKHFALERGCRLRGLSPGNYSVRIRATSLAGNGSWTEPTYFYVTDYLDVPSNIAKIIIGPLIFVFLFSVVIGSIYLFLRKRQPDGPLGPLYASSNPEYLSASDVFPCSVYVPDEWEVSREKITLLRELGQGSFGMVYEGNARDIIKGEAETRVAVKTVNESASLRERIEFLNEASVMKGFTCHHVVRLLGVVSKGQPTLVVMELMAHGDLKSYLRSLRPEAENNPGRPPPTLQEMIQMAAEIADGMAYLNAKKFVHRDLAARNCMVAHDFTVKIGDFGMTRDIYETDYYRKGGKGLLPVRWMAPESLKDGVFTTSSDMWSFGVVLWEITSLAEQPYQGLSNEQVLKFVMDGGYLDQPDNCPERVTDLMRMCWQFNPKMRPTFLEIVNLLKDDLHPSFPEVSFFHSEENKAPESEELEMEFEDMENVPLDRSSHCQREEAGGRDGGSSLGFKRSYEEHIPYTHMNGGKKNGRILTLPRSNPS
Sequence of High affinity nerve growth factor receptor (Homo sapiens) (P04629 33-796 limits assumed): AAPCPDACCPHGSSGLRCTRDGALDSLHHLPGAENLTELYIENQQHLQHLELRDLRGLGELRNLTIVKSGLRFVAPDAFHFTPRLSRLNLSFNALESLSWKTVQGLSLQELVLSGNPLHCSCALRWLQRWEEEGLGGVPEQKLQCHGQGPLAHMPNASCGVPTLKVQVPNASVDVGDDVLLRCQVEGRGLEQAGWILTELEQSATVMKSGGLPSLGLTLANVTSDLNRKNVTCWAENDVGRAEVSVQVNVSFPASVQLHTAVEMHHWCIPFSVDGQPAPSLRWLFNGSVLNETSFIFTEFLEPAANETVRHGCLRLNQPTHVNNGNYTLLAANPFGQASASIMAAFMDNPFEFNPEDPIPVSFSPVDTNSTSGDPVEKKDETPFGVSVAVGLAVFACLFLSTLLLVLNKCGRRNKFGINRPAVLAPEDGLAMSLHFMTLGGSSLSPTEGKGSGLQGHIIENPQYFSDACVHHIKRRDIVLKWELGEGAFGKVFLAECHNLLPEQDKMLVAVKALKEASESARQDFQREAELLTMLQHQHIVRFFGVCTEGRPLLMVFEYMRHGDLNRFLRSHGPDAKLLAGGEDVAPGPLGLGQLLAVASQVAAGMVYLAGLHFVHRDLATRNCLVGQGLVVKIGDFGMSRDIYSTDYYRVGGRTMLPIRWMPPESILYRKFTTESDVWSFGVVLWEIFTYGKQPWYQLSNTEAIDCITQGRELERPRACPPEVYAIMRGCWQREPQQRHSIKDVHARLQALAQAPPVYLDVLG
Sequence of Mitogen-activated protein kinase 14 (Homo sapiens) (Q16539 whole entry): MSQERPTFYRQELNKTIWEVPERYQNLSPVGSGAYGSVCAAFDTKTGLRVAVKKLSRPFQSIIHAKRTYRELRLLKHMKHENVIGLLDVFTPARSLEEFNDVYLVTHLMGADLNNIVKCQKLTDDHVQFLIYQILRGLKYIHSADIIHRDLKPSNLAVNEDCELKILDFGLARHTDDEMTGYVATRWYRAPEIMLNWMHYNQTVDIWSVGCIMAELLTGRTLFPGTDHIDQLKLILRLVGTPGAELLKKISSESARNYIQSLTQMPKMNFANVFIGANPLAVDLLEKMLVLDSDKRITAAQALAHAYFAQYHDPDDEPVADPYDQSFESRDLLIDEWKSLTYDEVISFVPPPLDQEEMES
Sequence of Phosphatidylinositol 4,5-bisphosphate 3-kinase catalytic subunit beta isoform (P42338 whole entry, canonical isoform): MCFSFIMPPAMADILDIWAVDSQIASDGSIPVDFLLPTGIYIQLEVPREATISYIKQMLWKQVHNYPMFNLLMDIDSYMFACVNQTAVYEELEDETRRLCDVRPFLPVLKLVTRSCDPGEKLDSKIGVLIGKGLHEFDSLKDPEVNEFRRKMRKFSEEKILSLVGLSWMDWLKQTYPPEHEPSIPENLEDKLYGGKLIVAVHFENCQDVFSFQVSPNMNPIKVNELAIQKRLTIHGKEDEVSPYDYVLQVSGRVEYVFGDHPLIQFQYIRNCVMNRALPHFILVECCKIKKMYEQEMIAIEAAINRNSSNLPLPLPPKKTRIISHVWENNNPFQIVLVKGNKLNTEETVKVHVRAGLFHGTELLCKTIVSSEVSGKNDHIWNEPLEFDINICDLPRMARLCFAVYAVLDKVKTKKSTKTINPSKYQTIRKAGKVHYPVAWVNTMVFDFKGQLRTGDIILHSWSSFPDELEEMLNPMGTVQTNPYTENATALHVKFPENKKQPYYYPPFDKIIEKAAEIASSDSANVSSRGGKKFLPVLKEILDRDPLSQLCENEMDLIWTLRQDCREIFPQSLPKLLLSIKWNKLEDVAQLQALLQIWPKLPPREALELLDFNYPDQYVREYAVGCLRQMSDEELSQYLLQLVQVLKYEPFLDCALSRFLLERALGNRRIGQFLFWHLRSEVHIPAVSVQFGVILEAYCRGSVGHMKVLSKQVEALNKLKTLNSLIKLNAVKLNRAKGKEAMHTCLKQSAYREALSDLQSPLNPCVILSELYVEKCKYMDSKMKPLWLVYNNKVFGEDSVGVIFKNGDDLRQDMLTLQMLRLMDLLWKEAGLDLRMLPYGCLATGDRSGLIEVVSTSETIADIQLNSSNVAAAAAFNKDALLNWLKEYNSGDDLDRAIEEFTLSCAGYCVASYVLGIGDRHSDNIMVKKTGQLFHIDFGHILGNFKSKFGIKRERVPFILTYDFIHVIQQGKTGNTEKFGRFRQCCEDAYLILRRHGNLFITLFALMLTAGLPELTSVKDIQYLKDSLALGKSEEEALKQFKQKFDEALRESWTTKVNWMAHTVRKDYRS
Sequence of Dual specificity mitogen-activated protein kinase kinase 1 (Homo sapiens) (Q02750 whole entry): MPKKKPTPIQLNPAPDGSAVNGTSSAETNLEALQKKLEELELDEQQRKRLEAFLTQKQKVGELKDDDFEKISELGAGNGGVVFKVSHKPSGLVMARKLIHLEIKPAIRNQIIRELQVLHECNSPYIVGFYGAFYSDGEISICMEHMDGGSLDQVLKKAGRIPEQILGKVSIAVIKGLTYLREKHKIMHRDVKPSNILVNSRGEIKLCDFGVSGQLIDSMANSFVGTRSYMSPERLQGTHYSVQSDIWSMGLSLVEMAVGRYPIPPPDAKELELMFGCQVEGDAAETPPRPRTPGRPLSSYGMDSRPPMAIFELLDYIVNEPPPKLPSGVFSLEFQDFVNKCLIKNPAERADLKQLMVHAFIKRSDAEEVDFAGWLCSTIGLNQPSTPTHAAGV

In the case of `Cc1ccc([N+](=O)[O-])cc1S(=O)(=O)N(C)/N=C/c1cnn2ccc(C#N)cc12`, the IC50 [1] is reported as 0.0011 µM, the Activity [2] is reported as 55% and the inhibition [3] is reported as “inactive”. For the same molecule, the Ratio IC50 [4] was 50, the IC50 [5] was 0.046 µM and the Ratio IC50 [6] was 50. It also gave an IC50 [7] of 0.06 µM, an IC50 [8] of 1.4 µM and an Activity [9] of 9%. The inhibition in vivo at 20 mg/kg (HCT-116) was 39.1%, the Activity (Mus musculus) was “Non-toxic” and the Activity [10] was 10%. It also gave an Activity [11] of 42%, an IC50 [12] of 0.026 µM and an Activity [13] of 19%. It also gave an IC50 [14] of 0.0009 µM, an Activity [15] of 18% and an Activity [16] of 13%.
